Assay results as given in ChEMBL document CHEMBL3779851, “Synthesis and biological evaluation of salicylic acid conjugated isoxazoline analogues on immune cell proliferation and angiogenesis” (2016).
Calls of active or inactive are those of the source. No cut-off for these calls is given here.

Tests used:
HEK293 = assay: Induction of cell proliferation of HEK293 cells assessed as proliferation rate at 100 uM measured up to 72 hrs by MTT assay; assay type: functional; details: Homo sapiens, HEK293, 72 h; read-out: Activity
PBL [1] = assay: Immunostimulatory activity in human PBL assessed as increase in cell proliferation […] after 72 hrs by MTT assay relative to control; assay type: functional
In short: (§1)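 Ficoll-isolated human PBLs were plated at 2.5×10^6 cells/mL in RPMI-1640 at 37 °C, 5% CO2. After 3 h they were treated with 0, 10, 20, 50 or 100 µM compound in DMSO, with Con A at 1–20 µg/mL as reference mitogen. MTT was added at 72 h for 4 h, and formazan dissolved in DMSO was read at 570 nm. Proliferative index was taken as fold over untreated control, from three independent experiments.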

PBL [2] = assay: Ex-vivo induction of IL-23 production in human PBL at 100 uM after 72 hrs by ELISA; assay type: functional, cell-based
In short: (§2)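 Human PBLs were isolated from heparinized venous blood of consenting volunteers aged 18–60 y on Ficoll-hypaque (1.077 g/mL). They were seeded at 5×10^5 cells/well in RPMI-1640, exposed to compound in DMSO, and held 72 h at 37 °C, 5% CO2. Supernatants were taken after centrifugation at 240 × g, and IL-2, IL-12 and IL-23 were measured by ELISA, in triplicate.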

PBL [3] = assay: Ex-vivo induction of IL-12 production in human PBL at 100 uM after 72 hrs by ELISA; assay type: functional, cell-based; in short: as §2
PBL [4] = assay: Immunostimulatory activity in human PBL assessed as increase in cell proliferation after 72 hrs by MTT assay; assay type: functional, cell-based; in short: as §1
[5] = Immunostimulatory activity in Swiss albino mouse splenocytes assessed as increase in proliferation at 100 uM after 72 hrs by MTT assay relative to ConA; assay type: functional, Splenocyte
In short: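 Splenocytes came from Swiss albino mice (23–25 g, 12 weeks). Erythrocytes were lysed in NH4Cl/KHCO3/EDTA buffer, pH 7.4. Cells were plated at 2.5×10^6 cells/mL in RPMI-1640 at 37 °C, 5% CO2, and compound (0–100 µM in DMSO) was added after 3 h. After 72 h, MTT was added for 4 h and formazan dissolved in DMSO was read at 570 nm. Con A (1–20 µg/mL) served as reference, and the index was expressed as fold over untreated control (1.0).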

PBL [6] = assay: Ex-vivo induction of IL-2 production in human PBL at 100 uM after 72 hrs by ELISA relative to control; assay type: functional; in short: as §2
PBL [7] = assay: Ex-vivo induction of IL-2 production in human PBL at 100 uM after 72 hrs by ELISA (reference value: 328 pg/ml); assay type: functional; in short: as §2
[8] = target: Prostaglandin G/H synthase 1 (Homo sapiens) (UniProt P23219); assay: Inhibition of COX1 in human PBL after 72 hrs by colorimetric method; details: concentration not given here
Prostaglandin G/H synthase 1 (Homo sapiens), sequence (P23219 whole entry): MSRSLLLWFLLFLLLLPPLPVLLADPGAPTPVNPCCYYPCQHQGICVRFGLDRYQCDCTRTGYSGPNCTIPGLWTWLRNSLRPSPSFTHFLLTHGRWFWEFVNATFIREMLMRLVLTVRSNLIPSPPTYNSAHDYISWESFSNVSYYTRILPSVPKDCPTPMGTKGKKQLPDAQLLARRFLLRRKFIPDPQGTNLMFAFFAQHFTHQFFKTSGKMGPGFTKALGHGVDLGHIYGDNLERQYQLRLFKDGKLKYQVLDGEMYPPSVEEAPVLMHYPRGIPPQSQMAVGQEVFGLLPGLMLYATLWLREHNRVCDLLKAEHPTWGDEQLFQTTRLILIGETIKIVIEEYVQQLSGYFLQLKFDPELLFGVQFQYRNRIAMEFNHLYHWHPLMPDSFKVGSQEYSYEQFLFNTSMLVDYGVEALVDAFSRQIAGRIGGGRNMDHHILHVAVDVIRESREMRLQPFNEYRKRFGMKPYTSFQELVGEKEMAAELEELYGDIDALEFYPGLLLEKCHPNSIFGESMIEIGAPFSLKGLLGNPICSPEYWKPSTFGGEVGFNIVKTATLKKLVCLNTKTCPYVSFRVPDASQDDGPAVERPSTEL

Chorioallantoic membrane = assay: Pro-angiogenic activity in chicken chorioallantoic membrane assessed as dense blood vessel formation by measuring microvascular density at 20 uM after 12 days; assay type: functional; details: Gallus gallus
Cornea = assay: Pro-angiogenic activity in rat cornea assessed as vascularization by measuring microvascular density at 20 ug after overnight incubation; assay type: functional

Compound	growth at 100 µM (HEK293)	Activity (PBL [1])	further results
COc1ccc(C2=NOC(c3ccccc3)C2C(=O)c2ccc(O)c(C(=O)O)c2)c(OC)c1 (configuration not stated)	0%	–	–
O=C(O)c1cc(C(=O)C2C(c3cccc(Cl)c3)=NOC2c2cccc(Cl)c2)ccc1O (configuration not stated)	42%	Active	–
COc1ccc(C2=NOC(c3cccc(Cl)c3)C2C(=O)c2ccc(O)c(C(=O)O)c2)cc1 (configuration not stated)	73%	–	Activity (PBL [2]): inactive; Activity (PBL [3]): inactive; Activity (PBL [4]): Dose-dependent effect; fold change (FC) (PBL [1]): 1.25; fold change (FC) [5]: 1.2; fold change (FC) (PBL [6]): 4; Activity (PBL [7]): 1460 pg/mL; inhibition [8]: 39%; Activity (Chorioallantoic membrane): Active; Activity (Cornea): Active
O=C(O)c1cc(C(=O)C2C(c3ccc(Cl)cc3)=NOC2c2ccc(Cl)cc2)ccc1O (configuration not stated)	9%	inactive	–
COc1ccc(C2ON=C(c3cccc(Cl)c3)C2C(=O)c2ccc(O)c(C(=O)O)c2)cc1 (configuration not stated)	9%	inactive	–
COc1ccc(C2=NOC(c3ccc(O)cc3)C2C(=O)c2ccc(O)c(C(=O)O)c2)cc1 (configuration not stated)	8%	–	–
COc1ccc(C2ON=C(c3ccc(Cl)cc3)C2C(=O)c2ccc(O)c(C(=O)O)c2)cc1 (configuration not stated)	11%	inactive	–
O=C(O)c1cc(C(=O)C2C(c3ccc(Cl)cc3)=NOC2c2ccc(Br)cc2)ccc1O (configuration not stated)	6%	inactive	–
O=C(O)c1cc(C(=O)C2C(c3cccc(Cl)c3)=NOC2c2ccc(O)cc2)ccc1O (configuration not stated)	0%	inactive	–
O=C(O)c1cc(C(=O)C2C(c3cccc(Cl)c3)=NOC2c2ccc(Br)cc2)ccc1O (configuration not stated)	12%	inactive	–
